Measurements pooled from the literature.
Compare with care: the assays were run in different laboratories.
EDNRA: Endothelin-1 receptor (EDNRA, Homo sapiens, UniProt P25101)
CASP6: Caspase-6 (CASP6, Homo sapiens, UniProt P55212)
PROC: Vitamin K-dependent protein C (PROC, Homo sapiens, UniProt P04070)

`C#Cc1n[nH]c2c(-c3cn(C(C)c4ccccn4)c(=O)[nH]c3=O)cc(F)cc12` (centres unmarked) gave an inhibition of 6.7% (Aurora kinase B (AURKB, Homo sapiens, UniProt Q96GD4); enzyme activity; inhibitor; 1 µM).
With `CN(CCN1CCC(OC(=O)Nc2ccccc2-c2ccccc2)CC1)C(=O)c1ccc(CN2CCC(C(N)=O)CC2)cc1` the inhibition was -2% (Corticotropin-releasing factor receptor 1 (Rattus norvegicus, UniProt P35353); ligand displacement; radioligand; 1 µM).
The inhibition of `COc1cc(Nc2ncc(F)c(Nc3ccc4c(n3)NC(=O)C(C)(C)O4)n2)cc(OC)c1OC` is reported as 0% (Serine/threonine-protein kinase VRK2 (VRK2, Homo sapiens, UniProt Q86Y07); binding; 10 µM).
With `C[C@H](C(=O)N[C@H]1COc2ccccc2[C@@H]1S(C)(=O)=O)c1ccc(F)cc1` the inhibition was -5% (cGMP-specific 3',5'-cyclic phosphodiesterase (PDE5A, Homo sapiens, UniProt O76074); enzyme activity; inhibitor; 10 µM).
`CC(C)[C@H](NC(=O)OCc1ccccc1)C(=O)N[C@@H](CCCN=C(N)N)C(=O)N1CCC[C@H]1C(=O)N[C@@H](CCCN=C(N)N)C(=O)CF` gave an inhibition of 97% (Mucosa-associated lymphoid tissue lymphoma translocation protein 1 (MALT1, Homo sapiens, UniProt Q9UDY8); enzyme activity; inhibitor; 0.1 µM).
`Cn1cc(-c2cc(F)cc(N3CCn4c(cc5c4CCCC5)C3=O)c2CO)cc(Nc2ccc(N3CCN(C4COC4)CC3)cn2)c1=O` has an inhibition of 4% (Sphingosine kinase 1 (SPHK1, Homo sapiens, UniProt Q9NYA1); enzyme activity; inhibitor; 0.1 µM).
With `CC(C)N1CCC[C@H]1CNC(=O)c1cn(C2CCCC2)c(=O)c2c1c1ccccc1n2C` the inhibition was 11% (EDNRA; ligand displacement; radioligand; 10 µM).
`OC[C@@]12C[C@@H]1[C@@H](n1cnc3c(NC(C4CCCC4)C4CCCC4)nc(Cl)nc31)[C@H](O)[C@@H]2O` has an inhibition of 22% (5-hydroxytryptamine receptor 2A (HTR2A, Homo sapiens, UniProt P28223); ligand displacement; radioligand; 10 µM).
The inhibition of `COCc1c(-c2cc3cc(C)cc(OC)c3s2)c2c(N)ncnn2c1CN1CCNC(=O)C1` is reported as 12% (EDNRA; ligand displacement; radioligand; 10 µM).
`N=C(N)c1ccc2cc(OC(=O)c3ccc(N=C(N)N)cc3)ccc2c1` has an inhibition of 4% (CASP6; enzyme activity; inhibitor; 10 µM).
With `CC(C)=CCC[C@]1(C)C=Cc2c(O)c3c(c(CC=C(C)C)c2O1)O[C@]12C(=C[C@@H]4C[C@H]1C(C)(C)O[C@@]2(C/C=C(/C)C(=O)O)C4=O)C3=O` the inhibition was -8% (Histone-lysine N-methyltransferase EHMT1 (EHMT1, Homo sapiens, UniProt Q9H9B1); cell-free assay; 10 µM).
For `O=C(Nc1cccnn1)N1CCN([C@@H]2CCOc3cc(C(F)(F)F)ccc32)CC1`, the inhibition was 4% (Histamine H4 receptor (HRH4, Homo sapiens, UniProt Q9H3N8); cell-free assay; 20 µM).
For `C[C@H]1N=C(c2ccccc2F)c2cc(Br)ccc2-n2cnc(C(=O)O)c21`, the inhibition was 52.3% (Kappa-type opioid receptor (OPRK1, Homo sapiens, UniProt P41145); ligand displacement; radioligand; 10 µM).
`COc1ccc(S(=O)(=O)N2CCCCC2)cc1C` gave an inhibition of under 30% (EDNRA; ligand displacement; radioligand; 10 µM).
The inhibition of `[H]/N=C(/N)c1ccc(NCc2nc3cc(C(=O)N(CCC(=O)O)c4ccccn4)ccc3n2C)cc1` is reported as 43% (PROC; enzyme activity; inhibitor; 2 µM).
`Cn1cc(-c2cccc(N3CCc4c(sc5c4CC(C)(C)C5)C3=O)c2CO)cc(Nc2ccncn2)c1=O` gave an inhibition of -3% (Phosphatidylinositol 4-phosphate 3-kinase C2 domain-containing subunit beta (PIK3C2B, Homo sapiens, UniProt O00750); enzyme activity; inhibitor; 1 µM).
For `CCOC(=O)c1ccc(OC(=O)CCCCCNC(=N)N)cc1`, the inhibition was 99% (PROC; enzyme activity; inhibitor; 10 µM).
`CC(C)Cn1cnc2c(N)nc3ccccc3c21` gave an inhibition of 8% (EDNRA; ligand displacement; radioligand; 10 µM).
The inhibition of `CN(C)C(=O)COC(=O)Cc1ccc(OC(=O)c2ccc(NC(=N)N)cc2)cc1` is reported as 3% (CASP6; enzyme activity; inhibitor; 10 µM).
For `CCN(CC)CCCC[C@H](NC(=O)[C@H](CC(C)C)NC(=O)[C@H](C)NC(=O)[C@H](Cc1ccccc1)NC(=O)c1ccc(C(C)(C)C)cc1)C(=O)N[C@@H](CO)C(=O)OC`, the inhibition was -13% (Cannabinoid receptor 1 (CNR1, Homo sapiens, UniProt P21554); ligand displacement; radioligand; 10 µM).
